Source: ChEMBL document CHEMBL1158377, “Phenylpyrrole derivatives as neural and inducible nitric oxide synthase (nNOS and iNOS) inhibitors” (Eur J Med Chem, 2009)
Active and inactive are the calls of the source. The calls are words filed in the database; no cut-off is given here.

Columns and labels:
[1] = target: Nitric oxide synthase 1 (Homo sapiens) (UniProt P29475); experiment: Inhibition of nNOS
[2] = target: Nitric oxide synthase, inducible (Rattus norvegicus) (UniProt Q06518); experiment: Inhibition of iNOS in LPS-treated Wistar rat lung tissue homogenate assessed as conversion of L-[3H]arginine to L-[3H]citrulline at 1 mM by liquid scintillation spectroscopy
Sequence of Nitric oxide synthase, inducible (Rattus norvegicus) (Q06518 whole entry): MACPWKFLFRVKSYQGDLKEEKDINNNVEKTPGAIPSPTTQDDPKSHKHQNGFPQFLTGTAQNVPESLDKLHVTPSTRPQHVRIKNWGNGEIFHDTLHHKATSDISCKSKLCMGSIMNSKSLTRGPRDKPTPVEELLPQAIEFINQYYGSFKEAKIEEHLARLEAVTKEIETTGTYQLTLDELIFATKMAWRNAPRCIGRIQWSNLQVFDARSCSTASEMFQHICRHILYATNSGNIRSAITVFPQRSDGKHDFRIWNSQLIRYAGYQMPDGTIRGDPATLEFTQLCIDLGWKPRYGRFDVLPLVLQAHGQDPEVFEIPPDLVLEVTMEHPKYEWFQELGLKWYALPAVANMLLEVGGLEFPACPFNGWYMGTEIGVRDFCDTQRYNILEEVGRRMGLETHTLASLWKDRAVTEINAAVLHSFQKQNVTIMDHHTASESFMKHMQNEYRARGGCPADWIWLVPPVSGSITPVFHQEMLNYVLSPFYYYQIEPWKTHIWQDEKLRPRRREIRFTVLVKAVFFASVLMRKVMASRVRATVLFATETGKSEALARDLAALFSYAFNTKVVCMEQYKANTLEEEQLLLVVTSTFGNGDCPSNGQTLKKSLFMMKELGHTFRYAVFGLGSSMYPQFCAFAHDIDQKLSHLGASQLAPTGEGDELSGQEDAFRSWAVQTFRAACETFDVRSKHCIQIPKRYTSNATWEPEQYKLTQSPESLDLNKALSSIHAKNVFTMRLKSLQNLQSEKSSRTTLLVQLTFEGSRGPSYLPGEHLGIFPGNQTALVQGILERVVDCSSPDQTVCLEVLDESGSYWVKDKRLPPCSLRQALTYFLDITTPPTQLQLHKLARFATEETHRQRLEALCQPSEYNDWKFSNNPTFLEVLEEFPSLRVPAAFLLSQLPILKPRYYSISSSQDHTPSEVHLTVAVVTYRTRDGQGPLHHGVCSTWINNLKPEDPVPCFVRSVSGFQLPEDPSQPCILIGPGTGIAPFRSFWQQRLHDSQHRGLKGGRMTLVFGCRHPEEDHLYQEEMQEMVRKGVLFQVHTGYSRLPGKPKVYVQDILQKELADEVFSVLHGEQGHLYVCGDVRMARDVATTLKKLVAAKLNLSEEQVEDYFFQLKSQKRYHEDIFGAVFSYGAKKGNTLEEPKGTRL
Method in brief: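 iNOS induced in Wistar rats by LPS 20 mg/Kg i.v.; lungs taken 8 h later, homogenized in ice-cold Tris-HCl pH 7.6 with protease inhibitors, then incubated with 10 mM EDTA to remove nNOS activity. Conversion of L-[3H]-arginine to L-[3H]-citrulline at 37 °C for 30 min with NADPH, compound 1 mM final; Dowex separation, scintillation counting.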

[3] = target: Nitric oxide synthase 1 (Rattus norvegicus) (UniProt P29476); experiment: Inhibition of nNOS in Wistar rat striata tissue homogenate assessed as conversion of L-[3H]arginine to L-[3H]citrulline at 1 mM by liquid scintillation spectroscopy; format: tissue-based; settings: Striatum
Sequence of Nitric oxide synthase 1 (Rattus norvegicus) (P29476 whole entry): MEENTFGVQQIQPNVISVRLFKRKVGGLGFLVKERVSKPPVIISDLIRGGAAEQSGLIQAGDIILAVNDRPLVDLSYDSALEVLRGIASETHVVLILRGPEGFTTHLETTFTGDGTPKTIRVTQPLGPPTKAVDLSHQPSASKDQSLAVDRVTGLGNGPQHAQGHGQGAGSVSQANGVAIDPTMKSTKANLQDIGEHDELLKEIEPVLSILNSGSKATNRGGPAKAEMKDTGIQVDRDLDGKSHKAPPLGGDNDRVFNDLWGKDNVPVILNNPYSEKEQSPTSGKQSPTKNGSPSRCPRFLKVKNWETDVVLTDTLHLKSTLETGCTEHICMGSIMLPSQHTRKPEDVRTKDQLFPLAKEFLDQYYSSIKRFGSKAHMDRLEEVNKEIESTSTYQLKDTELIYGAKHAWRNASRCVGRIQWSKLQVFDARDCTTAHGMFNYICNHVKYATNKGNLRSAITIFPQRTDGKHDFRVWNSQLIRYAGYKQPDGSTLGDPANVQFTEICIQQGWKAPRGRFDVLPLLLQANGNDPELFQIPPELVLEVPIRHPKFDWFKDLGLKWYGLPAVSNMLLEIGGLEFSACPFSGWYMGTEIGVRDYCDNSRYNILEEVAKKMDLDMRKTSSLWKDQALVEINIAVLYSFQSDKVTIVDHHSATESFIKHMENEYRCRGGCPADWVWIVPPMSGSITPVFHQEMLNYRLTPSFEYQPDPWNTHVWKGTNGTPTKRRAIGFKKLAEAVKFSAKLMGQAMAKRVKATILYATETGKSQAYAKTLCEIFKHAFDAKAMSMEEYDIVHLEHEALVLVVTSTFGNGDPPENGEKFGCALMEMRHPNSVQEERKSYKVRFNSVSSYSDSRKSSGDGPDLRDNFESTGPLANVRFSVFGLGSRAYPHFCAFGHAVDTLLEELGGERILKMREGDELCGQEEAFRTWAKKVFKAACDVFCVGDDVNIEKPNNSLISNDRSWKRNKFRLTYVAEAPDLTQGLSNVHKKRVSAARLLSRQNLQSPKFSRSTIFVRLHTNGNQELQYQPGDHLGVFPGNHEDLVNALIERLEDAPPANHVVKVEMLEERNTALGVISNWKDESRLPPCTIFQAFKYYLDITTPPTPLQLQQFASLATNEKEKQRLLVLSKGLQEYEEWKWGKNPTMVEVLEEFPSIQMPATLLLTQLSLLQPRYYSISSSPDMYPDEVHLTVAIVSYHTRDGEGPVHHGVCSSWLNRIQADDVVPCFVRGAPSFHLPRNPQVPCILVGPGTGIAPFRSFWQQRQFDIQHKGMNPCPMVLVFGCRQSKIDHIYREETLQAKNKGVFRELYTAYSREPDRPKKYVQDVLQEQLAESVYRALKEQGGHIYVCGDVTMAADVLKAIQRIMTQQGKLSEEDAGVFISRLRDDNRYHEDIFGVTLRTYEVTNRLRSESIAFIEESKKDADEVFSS
Method in brief: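 Male Wistar rats killed by cervical dislocation; fresh striata homogenized in Tris-HCl pH 7.6 with protease inhibitors, spun 1000g 5 min. Supernatant incubated 30 min at 37 °C with 10 µM L-arginine plus 50 nM L-[3H]-arginine, CaCl2, BH4, FAD, NADPH 0.75 mM final; compound 1 mM final in DMSO. Dowex-50W separation; citrulline by scintillation; NADPH-omitted blank subtracted. Three experiments in triplicate, four striata each.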

[4] = Binding affinity to CaCAM
[5] = target: T1, Nitric oxide synthase, inducible (Mus musculus) (UniProt P29477); experiment: Inhibition of inducible mitochondrial NOS in stantia nigra isolated from MPTP-induced parkinson's disease C57/Bl6 mouse model assessed as L-[3H]citrulline per mg of protein at 20 mg/kg, b.w 1 hr before MPTP challenge after 32 hrs by liquid scintillation spectroscopy; format: organism-based; design: dose 20 mg/kg
T1 sequence (whole entry): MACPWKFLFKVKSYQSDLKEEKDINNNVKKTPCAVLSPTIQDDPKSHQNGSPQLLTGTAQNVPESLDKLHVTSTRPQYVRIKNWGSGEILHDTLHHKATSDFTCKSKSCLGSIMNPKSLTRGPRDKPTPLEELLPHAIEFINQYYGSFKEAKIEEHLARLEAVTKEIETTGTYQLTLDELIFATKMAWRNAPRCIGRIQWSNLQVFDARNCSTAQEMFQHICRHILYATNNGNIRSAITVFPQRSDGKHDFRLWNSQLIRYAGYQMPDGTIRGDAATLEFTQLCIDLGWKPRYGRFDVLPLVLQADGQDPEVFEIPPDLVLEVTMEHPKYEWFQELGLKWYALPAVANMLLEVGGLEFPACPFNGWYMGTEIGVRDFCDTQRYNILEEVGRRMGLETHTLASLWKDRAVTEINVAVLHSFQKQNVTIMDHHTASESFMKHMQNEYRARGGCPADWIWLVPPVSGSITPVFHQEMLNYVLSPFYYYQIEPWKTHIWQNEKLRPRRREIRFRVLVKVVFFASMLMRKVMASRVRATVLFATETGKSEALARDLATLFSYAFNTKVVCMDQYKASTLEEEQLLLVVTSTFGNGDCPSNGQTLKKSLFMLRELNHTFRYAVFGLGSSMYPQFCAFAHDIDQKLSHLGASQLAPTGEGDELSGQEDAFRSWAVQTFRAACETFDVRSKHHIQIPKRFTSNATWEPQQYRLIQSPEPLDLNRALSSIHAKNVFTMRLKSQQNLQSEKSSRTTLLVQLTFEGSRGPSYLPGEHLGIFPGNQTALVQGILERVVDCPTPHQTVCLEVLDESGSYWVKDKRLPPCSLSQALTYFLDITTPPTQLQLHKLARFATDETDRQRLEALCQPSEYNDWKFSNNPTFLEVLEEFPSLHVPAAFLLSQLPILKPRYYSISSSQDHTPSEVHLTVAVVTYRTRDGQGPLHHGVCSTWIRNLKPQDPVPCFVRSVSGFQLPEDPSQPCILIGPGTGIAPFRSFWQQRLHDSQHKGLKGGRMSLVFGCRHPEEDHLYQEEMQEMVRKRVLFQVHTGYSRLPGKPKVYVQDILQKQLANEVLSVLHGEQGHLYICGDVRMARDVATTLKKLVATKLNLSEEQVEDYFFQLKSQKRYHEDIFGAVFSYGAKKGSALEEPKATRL
Method in brief: (§1)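 C57/Bl6 mice (22–28 g) given MPTP 15 mg/kg s.c. at 0, 2, 4, 6, 24, 26 and 28 h; single compound dose 20 mg/kg b.w. 1 h before first MPTP; controls got ethanol/saline vehicle. Killed 32 h after treatments; substantia nigra cytosol and mitochondria assayed by L-[3H]-citrulline formation, as pmol/mg protein/min. Seven experiments in triplicate, four SN each.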

[6] = target: Nitric oxide synthase 1 (Mus musculus) (UniProt Q9Z0J4); experiment: Inhibition of cytosolic nNOS in stantia nigra isolated from MPTP-induced parkinson's disease C57/Bl6 mouse model assessed as L-[3H]citrulline per mg of protein at 20 mg/kg, b.w 1 hr before MPTP challenge after 32 hrs by liquid scintillation spectroscopy; format: organism-based; design: dose 20 mg/kg; method in brief: as §1
[7] = target: Nitric oxide synthase 1 (Mus musculus) (UniProt Q9Z0J4); experiment: Inhibition of constitutive mitochondrial NOS in stantia nigra isolated from MPTP-induced parkinson's disease C57/Bl6 mouse model assessed as L-[3H]citrulline per mg of protein at 20 mg/kg, b.w 1 hr before MPTP challenge after 32 hrs by liquid scintillation spectroscopy; format: organism-based; design: dose 20 mg/kg; method in brief: as §1
[8] = target: T1, Nitric oxide synthase, inducible (Mus musculus); experiment: Inhibition of cytosolic iNOS in stantia nigra isolated from MPTP-induced parkinson's disease C57/Bl6 mouse model assessed as L-[3H]citrulline per mg of protein at 20 mg/kg, b.w 1 hr before MPTP challenge after 32 hrs by liquid scintillation spectroscopy; format: organism-based; design: dose 20 mg/kg; method in brief: as §1

Sequence of Nitric oxide synthase 1 (Homo sapiens) (P29475 whole entry): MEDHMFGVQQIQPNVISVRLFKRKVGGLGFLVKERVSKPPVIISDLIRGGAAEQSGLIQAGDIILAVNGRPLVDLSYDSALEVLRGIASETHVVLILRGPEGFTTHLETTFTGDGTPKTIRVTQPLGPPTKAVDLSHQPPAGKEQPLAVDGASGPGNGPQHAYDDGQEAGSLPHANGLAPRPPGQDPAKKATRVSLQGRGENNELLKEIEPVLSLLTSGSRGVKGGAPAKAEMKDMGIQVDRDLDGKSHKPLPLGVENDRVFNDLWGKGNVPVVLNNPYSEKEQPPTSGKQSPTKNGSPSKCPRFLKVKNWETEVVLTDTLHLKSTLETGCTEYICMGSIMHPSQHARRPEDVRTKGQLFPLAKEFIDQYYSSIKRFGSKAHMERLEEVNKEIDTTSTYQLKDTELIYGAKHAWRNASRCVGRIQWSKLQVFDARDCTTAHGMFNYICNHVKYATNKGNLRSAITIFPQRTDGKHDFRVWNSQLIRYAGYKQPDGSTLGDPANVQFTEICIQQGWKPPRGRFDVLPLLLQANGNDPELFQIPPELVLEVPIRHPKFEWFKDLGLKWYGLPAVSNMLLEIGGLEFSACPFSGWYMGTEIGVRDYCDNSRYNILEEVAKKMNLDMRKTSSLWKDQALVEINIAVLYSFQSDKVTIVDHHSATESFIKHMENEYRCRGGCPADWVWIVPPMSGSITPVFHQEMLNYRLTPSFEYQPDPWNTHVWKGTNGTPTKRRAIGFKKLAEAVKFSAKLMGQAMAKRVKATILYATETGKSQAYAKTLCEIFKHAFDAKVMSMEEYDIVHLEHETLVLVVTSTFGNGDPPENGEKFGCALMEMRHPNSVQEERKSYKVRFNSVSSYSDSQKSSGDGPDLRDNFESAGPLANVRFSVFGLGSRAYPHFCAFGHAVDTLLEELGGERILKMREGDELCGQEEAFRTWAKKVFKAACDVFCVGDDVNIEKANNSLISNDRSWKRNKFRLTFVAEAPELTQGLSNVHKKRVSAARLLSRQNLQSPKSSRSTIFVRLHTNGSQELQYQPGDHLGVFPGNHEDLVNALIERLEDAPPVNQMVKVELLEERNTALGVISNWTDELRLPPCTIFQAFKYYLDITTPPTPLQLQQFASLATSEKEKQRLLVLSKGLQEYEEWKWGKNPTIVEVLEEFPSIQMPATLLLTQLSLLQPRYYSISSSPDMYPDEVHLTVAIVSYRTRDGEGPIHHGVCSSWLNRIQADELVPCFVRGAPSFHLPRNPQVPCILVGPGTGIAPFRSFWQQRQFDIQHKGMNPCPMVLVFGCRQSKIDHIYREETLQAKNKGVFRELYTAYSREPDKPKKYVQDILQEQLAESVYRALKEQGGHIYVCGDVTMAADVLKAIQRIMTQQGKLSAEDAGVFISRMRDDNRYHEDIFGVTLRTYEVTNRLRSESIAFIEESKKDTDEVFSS

Structure (SMILES)	inhibition [1]	inhibition [2] [%]	inhibition [3] [%]	Activity [4]	Activity [5] [pmol/min]	Activity [6] [pmol/min]	Activity [7] [pmol/min]	Activity [8] [pmol/min]
COc1ccc(N)c(C(=O)CCNC(C)=O)c1	Dose-dependent effect	–	–	–	–	–	–	–
CCCNC(=O)c1ccc(-c2cc(OC)ccc2N)[nH]1	–	6.78	43.5	inactive	–	–	–	–
COc1ccc(N)c(C(=O)CC(NC(C)=O)C(=O)O)c1 (stereo unspecified)	Dose-dependent effect	–	–	–	–	–	–	–
Nc1ccccc1-c1ccc(C(=O)NC2CCCCC2)[nH]1	–	17.2	13.4	inactive	–	–	–	–
CCCCNC(=O)c1ccc(-c2cc(Cl)ccc2N)[nH]1	–	3.33	36.5	inactive	–	–	–	–
Nc1ccc(Cl)cc1-c1ccc(C(=O)NC2CC2)[nH]1	–	7.2	48.1	inactive	–	–	–	–
CCNC(=O)c1ccc(-c2cc(Cl)ccc2N)[nH]1	–	2.8	33.4	inactive	–	–	–	–
CCCCNC(=O)c1ccc(-c2ccccc2N)[nH]1	–	7.53	-0.01	inactive	–	–	–	–
NC(=O)c1ccc(-c2cc(Cl)ccc2N)[nH]1	–	5.34	34.5	inactive	–	–	–	–
COc1ccc(N)c(-c2ccc(C(=O)NC3CC3)[nH]2)c1	–	21.4	32.5	inactive	–	–	–	–
COc1ccc(N)c(-c2ccc(C(=O)NCc3ccccc3)[nH]2)c1	–	22.4	8.89	inactive	–	–	–	–
COc1ccc(N)c(-c2ccc(C(=O)NC3CCCC3)[nH]2)c1	–	26.2	15.3	inactive	–	–	–	–
CNC(=O)c1ccc(-c2ccccc2N)[nH]1	–	32.7	–	inactive	7.46	65.5	9.95	5.78
COc1ccc(N)c(-c2ccc(C(N)=O)[nH]2)c1	–	8.95	–	inactive	–	–	–	–
CNC(=O)c1ccc(-c2cc(OC)ccc2N)[nH]1	–	26.2	–	inactive	–	–	–	–
CCNC(=O)c1ccc(-c2ccccc2N)[nH]1	–	20.5	4.15	inactive	–	–	–	–
NC(=O)c1ccc(-c2ccccc2N)[nH]1	–	3.07	15	inactive	–	–	–	–
Nc1ccccc1-c1ccc(C(=O)NC2CCC2)[nH]1	–	20.1	8.44	inactive	–	–	–	–
Nc1ccccc1-c1ccc(C(=O)NC2CCCC2)[nH]1	–	52.8	5.36	inactive	9.45	74.3	14.1	6.53
Nc1ccccc1-c1ccc(C(=O)NC2CC2)[nH]1	–	-1.1	2.92	inactive	–	–	–	–
CN1CC=C(c2ccccc2)CC1	–	–	–	–	43.8	83.7	25.9	29.4
COc1ccc2[nH]cc(CCNC(C)=O)c2c1	Dose-dependent effect	–	–	–	23.6	19.9	13.8	19
Nc1ccccc1-c1ccc(C(=O)NCc2ccccc2)[nH]1	–	28.1	7.52	inactive	–	–	–	–
Cn1c(C(N)=O)ccc1-c1ccccc1N	–	16	9.56	inactive	–	–	–	–
CCCNC(=O)c1ccc(-c2ccccc2N)[nH]1	–	13.2	–	inactive	–	–	–	–
CNC(=O)c1ccc(-c2cc(Cl)ccc2N)[nH]1	–	1.27	17.1	inactive	–	–	–	–
